Test system: MS2 coat protein
Assay: apparent Kd, MS2 coat protein; higher = weaker binding; RNA-MaP array; FMN 200 µM where present
How it was run: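 Green signal from SNAP-549-labelled MS2 coat protein was normalised to red-channel RNA signal and to the median Fmax of control clusters. The protein was titrated from 0.7 or 1.5 nM, doubling to 3 µM, without and then with constant ligand, over designs transcribed by stalled E. coli RNA polymerase on Illumina sequencing-chip clusters, in 100 mM Tris-HCl pH 7.5, 80 mM KCl, 4 mM MgCl2, BSA, DTT, yeast tRNA and Tween-20. The apparent Kd is the median of filtered per-cluster binding-curve fits.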

[1] = designed as: OFF switch for flavin mononucleotide, no ligand
[2] = ligand present: flavin mononucleotide, designed as: OFF switch for flavin mononucleotide
[3] = designed as: ON switch for flavin mononucleotide, no ligand
[4] = ligand present: flavin mononucleotide, designed as: ON switch for flavin mononucleotide

Sequence | apparent Kd [1] | apparent Kd [2] | apparent Kd [3] | apparent Kd [4]
UCAGGCUUCGAGAAGGACAUGAAUCGUAGCAUUGCUACGAUGAAACAUACAUGAGGAUCACCCAUGUAGGAUAUCGGAGUCUGC | 5.14 nM | 5.55 nM |  | 
AGAUACAACCAGAAGGACAUGAGGAUCACCCAUGUAGGAUAUGGGUUACACGUUCCUGGGAAUUGUAACGACGCUACGAAGAGU |  |  | 126 nM | 12.8 nM
GGUGGACAUGAGGAUCACCCAUGUGAGGAUAUCGGCUGGCUAGUGGCGGCUGGCUUCUCGAGAAGGCGCAUAGU | 49.7 nM | 72.5 nM |  | 
UUAUGUUAUGUAGGAUAUCAUUAGAUUUGUAAUUUAAUUGUUAUUUAGAUUUGAGAAGGACAUUUACAUGAGGAUCACCCAUGU | 14.8 nM | 11.7 nM |  | 
GGACGUCUCAUUAACAUGAGGAUCACCCAUGUCGAUAGACAUGAGGAUAUGGAUCCUAAUUGGAUCCAGAAGGCAUGGACGUCC |  |  | 1040 nM | 67.6 nM
UGGUACUAGGGAGGAUAUGGGAAGAUACAUGAGGAUCACCCAUGUUUAAGAAUGGCGAGAGGCAACUAGAAGGCCCUAGUACCU |  |  | 271 nM | 15.6 nM
AUCAGCUCGUCAGGAUAUACGUCACUGCGUCAGCAGUGUGUUAAGAUCACAUGAGGAUCACCCAUGUAGAAGGGACGAGCUGAU | 6.7 nM | 27.9 nM |  | 
CUUUUGUGAGGAUAUCAGUAGUAAAUUAAUAAAAUUACUACUGAGAAGGCACAUGAGGAUCACCCAUGUUCCUC | 42.6 nM | 285 nM |  | 
AAUGAGACCGCAGGAUAUCCACAUGAGGAUCACCCAUGUUCUCAGAUCAGAAGCACGAUCUGCGAGGAGAAGGGCGACCUCAUA |  |  | 563 nM | 37.6 nM
UUAAAUCAUGUAGGAUAUGCAUGGCGAAGCUACGCAGAAGGACAUGAGGAUCACCCAUGUUAUAGCGACCCAGUUCGGUUGCAA | 94.3 nM | 230 nM |  | 
AACCUGAGGCUUUGCUUUAGGUGAACAUGAGGAUCACCCAUGUAGGAUAUGGUAGGCUUUGCUUACCAGAAGGACAUAUUAAUU | 39.3 nM | 86.1 nM |  | 
UUAUUAGCAGGAUAUAUCCAGGAUUACAUGAGGAUCACCCAUGUGACCGCUUGAAAUUCUAUAGAAGGGCUUUAUU | 33.2 nM | 36.4 nM |  | 
CUGAUGUUAGGAUAUCAGGCCGUGCGCGAAGGCGGGCAGCAUGAGAAGGAACAUGAGGAUCACCCAUGUGACGA | 27.2 nM | 67.8 nM |  | 
GGAUGAGAAACUCAUCCAUAACGAACAUGAGGAUCACCCAUGUAGGAUAUGCUACUCAAAGAGUAGCAGAAGGACAUGUGCCUU | 29.8 nM | 259 nM |  | 
CGUCGAUACCAGAAGGACAUGAGGAUCACCCAUGUAGGAUAUGGGUGACCGGGAUAGUGGACACAGCGCCCGGGCACAUGCGAC |  |  | 13.6 nM | 8.19 nM
UCCUGGCGAGGAUAUACAAUGUUUUUCGCGUGUAGUUGGAAACAUGAGGAUCACCCAUGUAGAAGGUGCUACUG | 32.6 nM | 25.6 nM |  | 
UUUAUAAGAAAAUAAACGAAGUGGCCAGAAGGUGAAUGCCACAUGAGGAUCACCCAUGUUUCGAUCAAGGAUAUGGUUUCUCAC |  |  | 400 nM | 107 nM
UGUUACUAGUAAGGAUAUACUUGCGAUAAGCUUGUAGAAGGUACAGUCUUUUGUAUAACAUGUUUACAUGAGGAUCACCCAUGU |  |  | 9.71 nM | 8.78 nM
AACUCGUCAGGAUAUGCGCGCAGUUACUGCGCUUCGCAAUUGCAGAAGGGACAUGAGGAUCACCCAUGUAGGUC | 42 nM | 45.4 nM |  | 
UUAAAUCAUGUAGGAUAUGCGUGGCGAAGCUAUGCAGAAGGACAUGAGGAUCACCCAUGUUCUGCGGUCUGCGUACAGAUCGCU | 18.3 nM | 155 nM |  | 
GAUCCUUCUGUUAGGAUAUGCUUUGGGCUUCCGCAGUAGAAGGAACAUGAGGAUCACCCAUGUCCGAUGCCGUC | 74.6 nM | 101 nM |  | 
AGUCGGGAAUACUCGAAUGGUUAGCAGGAUAUCGACAUGAGGAUCACCCAUGUUGGGUUGAAUGUCGAGAAGGGCUCGGAAUGA | 198 nM | 193 nM |  | 
GGUAGAGAGCAGGAUAUCUUGGGUAAGUAUCGUAGAGAAGGGCUCACAUGAGGAUCACCCAUGUGGUCCAAGAU | 15.5 nM | 34.2 nM |  | 
GCCAUCGCAUGAGGAUAUGCUCCGGUUUCCGGAGCAGAAGGCAUGUGAUAACACAUGAGGAUCACCCAUGUAGUUAAGAUGGCA |  |  | 5.51 nM | 4.62 nM
GGACAGUGUCGUUAUCCGUAGCGAACAUGAGGAUCACCCAUGUAGGAUAUGUUAUUAAACUAAUAACAGAAGGACGUUGGUCUC | 24.8 nM | 125 nM |  | 
CGGCGCUGUCGAGAGGAUAUGCGGUGAUGGACAUGAGGAUCACCCAUGUUAGCGAUAGCAUCACGGUAGAAGGCUCUACGGCUUG |  |  | 46.3 nM | 15.5 nM
AAAGUGUGAGGAUAUUCGUAGUACACGGAGACGUGUAUUACGGAGAAGGCACAUGAGGAUCACCCAUGUUCCUU | 20.4 nM | 143 nM |  | 
CAGCAAAAGUAGAAGGCAGUACUGAUUCAGUACUGAGGAUAUACAUGAGGAUCACCCAUGUAUUCCAGCUGAAUAAUAAAAUAU | 5.43 nM | 5.63 nM |  | 
